System: MS2 coat protein
Experiment: apparent Kd, MS2 coat protein; higher = weaker binding; RNA-MaP array; FMN 200 µM where present
Procedure, shortened: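 Binding was read on Illumina sequencing-chip clusters where stalled E. coli RNA polymerase had transcribed each design. A titration of SNAP-549-labelled MS2 coat protein began at 0.7 or 1.5 nM and doubled to 3 µM, once without ligand and once with constant ligand, in 100 mM Tris-HCl pH 7.5, 80 mM KCl, 4 mM MgCl2, BSA, DTT, yeast tRNA and Tween-20. The apparent Kd is the median of filtered per-cluster binding-curve fits, based on green signal normalised to red-channel RNA signal and control-cluster median Fmax.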

[1] = designed as: ON switch for flavin mononucleotide, no ligand
[2] = ligand present: flavin mononucleotide, designed as: ON switch for flavin mononucleotide
[3] = designed as: OFF switch for flavin mononucleotide, no ligand
[4] = ligand present: flavin mononucleotide, designed as: OFF switch for flavin mononucleotide

Sequence | apparent Kd [1] [nM] | apparent Kd [2] [nM] | apparent Kd [3] [nM] | apparent Kd [4] [nM]
GCCAUCGCAUGAGGAUAUGGUCUGCUUUGCAGACCAGAAGGCAUGUCAUAAGACAUGAGGAUCACCCAUGUAGUUAAGAUGGCA | 800 | 43.9 | – | –
ACCGCACAUGAGGAUCACCCAUGUCAGGAUAUACAAGAAAAUCAGGCUAAUGCCUGAAGUAGAAGGGACGAGGA | – | – | 22.4 | 14.2
CCAGGCUGUGUGAGGAUAUGCUGGUCCUUGGAUCAGCAGAAGGCACAUGAGGAUCACCCAUGUGAGGAGCUUGG | – | – | 20.2 | 98.8
CAUUGCGGAGGAUAUAGGCCGUAAUACAUGAGGAUCACCCAUGUGCCGCUGUAUAAUUCCCUAGAAGGUUGCCAUC | – | – | 15.4 | 15.7
UAAAAGACUAGCAUUCUAAAGAUCACAUGAGGAUCACCCAUGUAGGAUAUGAGCAGAAAAUCUGCUCAGAAGGACAUGCUAGUC | – | – | 5.51 | 6.02
GGGUACAUCGGAGGAUAUCAUGUAAAUACAUGAGGAUCACCCAUGUCGAUGGAGACAUCGGAGAGUGAGAAGGCCGAUGUACCG | 257 | 13.3 | – | –
UGAUAGGACAGAGGAUAUACGGAUAGGAUCUACUAUCCUCCUUUAAUAACAUGAGGAUCACCCAUGUAGAAGGCUGUCCUAUCU | – | – | 15.3 | 24.2
GAUACACAUGAGGAUCACCCAUGUCGUAUGACAUGAGGAUAUGUACAGACUUCGGUCUGUACAGAAGGCAUGUGUC | 115 | 199 | – | –
UAUUAUGUUCGAGGAUAUCCGCGAUGCCGACCAGGAGAAGGCGAACAUGAGGAUCACCCAUGUUAUAGAUGACCGGUUACCAAA | – | – | 23.8 | 41.2
UUUUUAUAAGAGAAGGAGGACUUCAUGAGGAUCACCCAUGUGUUAGUACUUAGGAUAUUUGAUAACAUGAGGAUCACCCAUGUC | 31.4 | 28.1 | – | –
UUUUUUGUACAAGGAUAUCUAUUAUAUUCACGUCCUACAUGAGGAUCACCCAUGUUAUAUAUUUUAGAGAAGGUGUAUUGUCUG | 31.7 | 35.5 | – | –
CCAUGACAAAGUCAUGGAUAACGAACAUGAGGAUCACCCAUGUAGGAUAUGCUACUCAAAGAGUAGCAGAAGGACAUGUGCCUU | – | – | 36.1 | 263
UUCAAUCACAUAGGAUAUAGAAUAUUAUUUUUUUACAUGAGGAUCACCCAUGUUUUAUUGGGUUUCUAGAAGGAUGAGUUAUUA | 451 | 289 | – | –
AAAUUUAACGAAGGAUAUGGUUACAUGAGGAUCACCCAUGUAAUGGCUGUGAUAUUGAUUAAGUUCCAGAAGGUCGUAUACAUA | – | – | 52.4 | 192
UGAACUAUGUAGAAGGCCCAUAUUUAUAUUUAGGGAGGAUAUACAUGAGGAUCACCCAUGUAUAGAGCAAGUGGACUUGUCAGU | – | – | 9.19 | 10.3
GAUGAGGUAGGAUAUACGAGAAGAUAGGGUAGAUAGAGAACACAUGAGGAUCACCCAUGUAGAAGGACCAGUAG | – | – | 25.3 | 55.7
GGUCGUCCCAUUAACAUGAGGAUCACCCAUGUCAAAAGACAUGAGGAUAUGCAUCCUAAUUGGAUGCAGAAGGCAUGGACGACC | 1060 | 87.7 | – | –
AGGUCGUGAGGAUAUCGUCCCGUGAGCAGUAGUUGCGCGGGUGAGAAGGCACAUGAGGAUCACCCAUGUCAUCC | – | – | 24.9 | 74.4
GAAUAAUUGAUCCAUUUUUAAAACAUGAGGAUCACCCAUGUGCAGGAUAUCGAUAGUUUUAGAUUCGAGAAGGGCAAGAACUGU | – | – | 88.2 | 149
AUUACAAUUGUAUACAUGAGGAUCACCCAUGUUAUAAGUCAUGAGGAUAUGGUAUUGUAGUUAUUCCAGAAGGCAUAUAGCUAA | 14.3 | 9.2 | – | –
CCUCCACAUGAGGAUCACCCAUGUCAGGAUAUCGUGUGCGCGUUUUCGGUCUUUCGUGCGAGAAGGGACGUCUG | – | – | 36.9 | 35
CCCUCAACAUGAGGAUCACCCAUGUAGGAUAUCGCUAUUGUAAUCAUGAAACAUGAUUACAAUAGCGAGAAGGACAUAUGUAAA | – | – | 27.4 | 140
AAUAACAGAGGAUAUACUAUUUUAUGUGUUUGUUAUUUUAAACAUGAGGAUCACCCAUGUAGAAGGCUGAUUAA | – | – | 42 | 44.6
UAUGUGUCAGGAUAUUAGUAGUAAAUGAAUAAAAUUAUUACUGAGAAGGGACAUGAGGAUCACCCAUGUGCCUU | – | – | 15.9 | 20.3
UGUCGGAGCAGAGGAUAUUACAUGAGGAUCACCCAUGUAUGUACCAAUAGCUGGAAACAGCAAUGUAAGAAGGCUGCUCCGACA | – | – | 6 | 24.7
UUGGCUAAACCUCAGAGUACCACAUGAGGAUCACCCAUGUGGAGAAGGGACUUUGUACCGUUGAGUCAGGAUAUUCAUUGGGUA | – | – | 5.17 | 7.35
CAGCGAUAGCUGAACAAUCUAUCUGAGGAUAUUCAUGAUAAACAUGAGGAUCACCCAUGUAAUUGGGAGAAGGCAGAUAGAUUG | 441 | 19.3 | – | –

Source: the EternaBench riboswitch data
